Bioassay records (PubChem)
NR2E3 ag-1: agonists of human nuclear receptor NR2E3. Q9Y5X4. GST-NR2E3/biotin-RetCOR TR-FRET, 1536-well. inhibition of corepressor binding, % at 4.78 µM. 320,000 tested, 0.12% active;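 active = percent inhibition above the cutoff of mean plus 3 SD of all tested compounds, set per screening campaign, cut at about 20% in these data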;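 note: 0% = DMSO wells and 100% = biotin wells as full block of FRET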
Target sequence (Q9Y5X4 whole entry, looked up): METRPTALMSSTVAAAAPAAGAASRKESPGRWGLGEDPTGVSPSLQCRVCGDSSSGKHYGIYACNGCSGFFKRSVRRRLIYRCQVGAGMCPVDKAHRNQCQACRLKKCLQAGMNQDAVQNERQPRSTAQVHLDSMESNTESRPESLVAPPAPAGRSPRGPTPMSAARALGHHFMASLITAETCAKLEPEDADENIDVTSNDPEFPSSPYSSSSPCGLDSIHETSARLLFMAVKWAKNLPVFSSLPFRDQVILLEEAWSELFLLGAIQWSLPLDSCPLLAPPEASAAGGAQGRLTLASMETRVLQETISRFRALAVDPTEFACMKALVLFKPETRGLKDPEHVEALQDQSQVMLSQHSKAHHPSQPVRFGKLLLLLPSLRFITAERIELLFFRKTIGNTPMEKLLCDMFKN
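Material: NR2E3–RetCOR corepressor complex | Quantity: 1.35 nM GST-tagged NR2E3 final | Schedule: 5 h at 4 °C | Replication: Singlicate compound wells | Reagent: RetCOR corepressor, biotinylated, 7 nM | Controls: Biotin wells as high control, 0.6% DMSO wells as low control | Signal: TR-FRET, Eu(K)-anti-GST donor, streptavidin-D2 acceptor, ex 340, em 617/671 nm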
Rev-erbA mod: modulators of human Rev-erb alpha DNA binding. AID 1259318. activity, % at 10 µM. 370,000 tested, 0.79% active. P20393. Rev-erbα–FITC-DNA binding, fluorescence polarization, 90 min;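 active = activity above about 14%, limit read from the data; passing the limit was not always enough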;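 note: 0% = DMSO wells with 35 nM protein and 100% = DMSO wells with 750 nM protein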
MC4R antag cAMP: blocks human MC4R cAMP signaling; inhibition, % at 6.5 µM; MC4R-expressing cells, MTII-stimulated cAMP, LANCE TR-FRET; P32245; 360,000 tested, 0.48% active;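 active = inhibition above its plate's cutoff, the mean of tested wells on that plate plus 3 SD, cut at about 29% in these data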;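 note: 0% = Melanotan II alone and 100% = Melanotan II plus saturating MCL0020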
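System – human MC4R-expressing U2OS cells · Also added – Melanotan II · Dosing – one concentration, 6.5 µM nominal · Timing – 30-min compound, 1-h challenge, 1-h detection, room temperature · Measured by – Eu-cAMP/anti-cAMP TR-FRET, emission 671 nm · Replicates – singlicate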
NR2E3 ag-2: human photoreceptor-specific nuclear receptor agonism | 360,000 tested, 0.35% active | CHO-S Gal4-NCOR/VP16-NR2E3 two-hybrid, luciferase | inhibition of corepressor binding, % at 3.98 µM;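 active = inhibition above the mean of all tested compounds plus 3 SD, cut at about 70% in these data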;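 note: 0% = DMSO with NR2E3 transfected cells and 100% = cells lacking NR2E3 construct; higher means lower luciferase signal from less NR2E3 corepressor binding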
MC4R ag barr: activates human MC4R beta-arrestin recruitment | P32245 | U2OS MC4R beta-arrestin complementation, luminescence; percent of melanotan II response, DMSO zero | activation, % at 8.9 µM | 360,000 tested, 0.98% active | AID 540308;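 active = activation above a per-plate cutoff, the mean activation of sample wells on that plate plus 3 SD, cut at about 8% in these data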
PG9 binder: binds the HIV-1 gp120 antibody PG9; TR-FRET gp120-PG9 antibody binding; inhibition, % at 6.7 µM; 360,000 tested, 0.43% active; AID 624416; in the data active = inhibition above about 8.5%
NR1D1 mod conf: Rev-erb alpha (human) modulation, hit confirmation. AID 1259319. Rev-erb alpha FITC-DNA binding, fluorescence polarization, 90 min. shares compounds with Rev-erbA mod. activation, % at 25 µM. 3,000 tested, 61% active;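 active = activation at or above a set limit, or at least 3 SD above the negative control mean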;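 note: 0% = 35 nM protein with DMSO and 100% = 750 nM protein high control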
RORg counter: counter-screen for Rev-erb alpha modulators: RORgamma DNA binding; purified RORgamma protein-FITC-DNA binding, fluorescence polarization; 910 tested, 8% active; shares compounds with Rev-erbA mod; IC50, µM;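 active = Compounds whose fitted half-maximal concentration for disrupting protein-DNA binding is below 10 micromolar; the record names Rev-erb in its text, so the target is in doubt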
Active calls of the source: *; . = not tested or not shown. An excerpt weighted towards active compounds, which were near 2.7% of everything screened.

SMILES	NR2E3 ag-1	Rev-erbA mod	MC4R antag cAMP	NR2E3 ag-2	MC4R ag barr	PG9 binder	NR1D1 mod conf	others
CCCOC(=O)CCn1c(=S)oc2ccccc21	2	-6	-6	-13	-1	-1	.
Cc1csc2ncc(C(=O)Nc3ccc4c(c3)OCCO4)c(=O)n12	-2	28*	1	-64	0	1	14*
Fc1ccc2nc(Nc3nc4cc5c(cc4s3)OCCO5)sc2c1	2	32*	1	-129	0	-5	39*	RORg counter=>40
COC(=O)c1sc(NC(=O)C(C)C)c(C(=O)OC)c1C	-1	22*	7	-7	-1	1	5
CC(=NNC(=S)N(Cc1ccccn1)Cc1ccccn1)c1cnccn1	.	-8	-26	-24	0	2	.
Oc1nc(Nc2ccccc2)sc1/C=C1\C=Nc2ccccc21	2	6	16	-78	5	-2	.
Cn1c(/C(C#N)=C(\O)COc2ccc3ccccc3c2)nc2ccccc21	3	23*	3	-28	-2	-1	9
CC(=O)NS(=O)(=O)c1ccc(NC(=O)CCC2CCCC2)cc1	1	0	12	-26	-2	-1	.
O=S(=O)(c1ccccc1)c1nc(-c2ccccc2)oc1N1CCCC1	5	16*	1	8	-2	0	-7
Cc1c(C)c2ccc(OCC(=O)Nc3ccc(S(N)(=O)=O)cc3)c(C)c2oc1=O	0	25*	2	-28	-1	5	11
COc1ccc(NC(C)C(=O)N/N=C/c2ccccc2OCc2ccc(Br)cc2)cc1 (centres undefined)	-1	-1	5	-57	0	3	.
CCOc1ncccc1C(=O)Nc1cc(S(=O)(=O)N2CCCCC2)ccc1Cl	3	23*	-3	19	-1	1	11*
COc1ccc(Cl)cc1CC1(C)C(=O)Nc2ccc(-c3ccccc3OC)cc21 (centres undefined)	.	50*	5	-20	0	-1	55*	RORg counter=>40
COc1ccc(-c2cc(C(F)(F)F)c(C#N)c(SCC(=O)Nc3ccc(C)cc3)n2)cc1	2	83*	-5	-13	-2	0	32*
Cc1ccc(S(=O)(=O)NCc2ccc3c(c2)cc(C)n3C)cc1	3	-2	5	-34	0	-1	.
COc1ccc(OC)c(C2NC(=O)c3sc(=S)n(-c4ccccc4)c3N2)c1 (centres undefined)	2	39*	9	-5	-1	0	15
CCOc1ccc(/C=N/Nc2ccccn2)cc1	5	-1	-6	-125	-2	-2	.
COc1ccccc1C(=O)Nc1nnc(S(=O)(=O)N2CCCCCC2)s1	2	-9	-2	-49	0	2	.
CCNc1nc(OC)nc(N2CCC(Cc3ccccc3)CC2)n1	-2	-6	-6	11	4	-1	.
CCc1ccccc1S(=O)(=O)Cc1ccc(C(=O)NCc2ccc3c(c2)OCO3)o1	-3	1	14	-12	1	-3	.
COc1ccc2c3c([nH]c2c1)[C@]1(NCC3)C(=O)N(C)c2ccc(Cl)cc21	.	2	.	.	.	.	.
CO[C@H]1CN(C)C(=O)c2ccc(NC(=O)C3CCC3)cc2OC[C@H](C)N(Cc2ccc(F)cc2)C[C@@H]1C	.	0	.	.	.	-1	.
O=C(CSc1nc2ccccc2o1)Nc1nc2c(s1)CCCC2	.	1	-3	14	-2	-1	.
CC(=O)c1c(N2CCOCC2)nc2ccc(Cl)cc2c1-c1ccccc1	2	31*	13	-7	-1	0	28*
O=C1C=C(NCc2ccc3c(c2)OCO3)CC(c2ccccc2)C1 (centres undefined)	-4	-2	.	.	.	0	.
SMILES	NR2E3 ag-1	Rev-erbA mod	MC4R antag cAMP	NR2E3 ag-2	MC4R ag barr	PG9 binder	NR1D1 mod conf	others
COc1ccccc1/C=C/C=N/n1c(-c2ccc(F)cc2)n[nH]c1=S	-1	0	6	-1	2	-1	.
O=C(NCc1ccccc1F)c1ccc2c(c1)OCO2	0	-2	0	-24	-1	0	.
CC(=O)Nc1ccc2c(c1)Cc1ccc(Cl)cc1-2	.	0	-2	2	-2	-1	.
O=C1/C(=C\c2ccco2)SC(=S)N1C1CCCCC1	-5	.	.	.	.	.	.
Cc1cc(=O)cc(C)n1-c1ccc(Br)cc1	4	0	17	-7	1	-1	.
CN(C)c1ccc(C=c2c3cc(O)ccc3n3c2cc(-c2ccccc2)[n+]3C)cc1	.	22*	-14	-4	0	-16	-2
CCOC(=O)C1=C(Nc2ccc(Br)cc2)CC(C)(O)C(C(=O)OCC)C1c1ccccc1 (centres undefined)	-4	28*	4	-9	1	-1	10
Cc1ccn2c(=O)nc(SCC(=O)Nc3ccc4c(c3)OCCO4)nc2c1	-1	-4	-4	-15	-3	-1	.
CCN1C(=O)/C(=C2/Sc3ccccc3N2CC)S/C1=N\c1ncn[nH]1	1	19*	-8	-17	0	1	-4
Cc1nnc(NC(=O)c2c(-c3ccccc3Cl)noc2C)s1	2	-2	-6	-14	1	0	.
Cc1ccc(C)c(NC(=O)CSc2nc3ccccc3nc2N2CCOCC2)c1	4	32*	8	-33	-1	-2	24*
CC(C)(C)C(=O)Nc1ccc2oc(-c3cc(F)c(F)cc3Cl)nc2c1	2	22*	8	-77	2	1	14
Cc1cc(C(=O)N2CCN(S(C)(=O)=O)CC2)sc1-c1ccccc1	6	41*	-4	-15	-1	0	35*
CCCC(=O)N(c1ccc(OCC)cc1)S(=O)(=O)c1ccc2c3c(cccc13)C(=O)N2C	-4	43*	2	20	-3	0	17
OCC1OC(Oc2cccc3ccccc23)C(O)C(O)C1O (centres undefined)	-2	26*	19	-10	-1	-2	-3
O=c1c2ccccc2nc2c3ccccc3c(NCCN3CCOCC3)nn12	-5	-3	.	.	.	-1	.
Cc1cc(NC(=O)Cn2nc(-c3cccs3)ccc2=O)cc(C)c1Br	3	6	-14	-9	-2	0	.
COc1ccc(OC)c(C=C2CCc3ccccc3C2=O)c1	.	-1	.	-71	.	-2	.
CC1CN(C(=O)/C=C/c2cccc([N+](=O)[O-])c2)CC(C)O1 (centres undefined)	1	-2	-7	8	-1	-1	.
